Data on two compounds can be found in ChEMBL document CHEMBL1125724, “Potential anti-AIDS agents. Synthesis and antiviral activity of naphthalenesulfonic acid derivatives against HIV-1 and HIV-2” (1991).

Values after ≈ are worked out from the molar mass of the structure shown.

Assay [1] has as its target Human immunodeficiency virus type 1 reverse transcriptase (Human immunodeficiency virus 1) (UniProt Q72547). As to conditions: 350 uM.
For assay [2] the target is unchanged. As to conditions: 14 uM.
Assay [3] has the same target. As to conditions: 350 uM. This is another data set of the same source.
For assay [4] the target is unchanged. The settings on record: 2.8 uM.
The subject of assay [5] is MT4. The experiment in a line: Compound tested for its inhibition of HIV-1 induced cytopathogenicity in MT-4 cells. The class given is functional. The settings on record: Homo sapiens, read-out: ED50 (the source's name). A digest of the protocol:
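MT-4 cells infected with HIV-1 (HTLV-III_B) at MOI 0.02 and incubated 4 days with a range of compound concentrations. Viable cells were counted by MTT. ED50 is the 50% antiviral dose from inhibition of virus-induced cytopathogenicity, given as the mean of two separate experiments.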
For orientation: Cytopathic effects are the visible damage that an infection or toxin causes in cultured cells.

The test system of assay [6] is MT4. The assay is described as follows: Compound was evaluated for inhibitory effect against MT-4 cells of HIV-2 at a concentration of 100(420) ug/mL (uM). The class given is functional, Homo sapiens. In a few lines: (§1)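 HIV-2 (ROD strain) infected MT-4 cells at multiplicity of infection 0.02, incubated with a range of compound concentrations for 4 days. Viable cells counted by MTT method. Per-concentration inhibition of virus-induced cytopathogenicity; values are means of two separate experiments.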

Assay [7] deals with MT4. The experiment in a line: Compound was evaluated for inhibitory effect against MT-4 cells of HIV-2 at a concentration of 0.8(3.4) ug/mL (uM). It is filed as functional, Homo sapiens. A digest of the protocol:
as §1

In assay [8] the target is Human immunodeficiency virus type 1 reverse transcriptase (Human immunodeficiency virus 1) (UniProt Q72547). The experiment in a line: Compound tested for % inhibition of cell-free HIV-1 Reverse Transcriptase at a concentration of 84 uM. In a few lines:
(§2)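 HIV-1 RT from partially purified, concentrated disrupted virions. Reaction at 37 °C for 30 min in 50 mM Tris-HCl pH 8.4, 2 mM DTT, 100 mM KCl, 10 mM MgCl2, 0.1% Triton X-100, with 1 µCi [methyl-3H]dTTP (30 Ci/mmol) and 0.01 unit poly(rA)·oligo(dT). Stopped with 5% TCA; precipitate collected on glass-fiber filters and counted by liquid scintillation. Experimental variation at most 10%.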

In assay [9] the test system is MT4. The assay is described as follows: Cell viability at a concentration of 20(84) ug/mL (uM). It is filed as functional, Homo sapiens.
Assay [10] relates to MT4. The experiment in a line: Cell viability at a concentration of 4(16.8) ug/mL (uM). It is filed as functional, Homo sapiens.
Assay [11] has as its system MT4. The experiment in a line: Cell viability at a concentration of 0.8(3.4) ug/mL (uM). It is filed as functional, Homo sapiens.
The test system of assay [12] is MT4. The experiment in a line: Compound was evaluated for inhibitory effect against MT-4 cells of HIV-2 at a concentration of 4(16.8) ug/mL (uM). The class given is functional, Homo sapiens. In a few lines: as §1
In assay [13] the test system is MT4. The assay is described as follows: Compound tested for its inhibition of HIV-2 induced cytopathogenicity in MT-4 cells. It is filed as functional. The settings on record: Homo sapiens, read-out: ED50 (the source's name). A digest of the protocol: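 MT-4 cells infected with HIV-2 (ROD) at MOI 0.02 and incubated 4 days with a range of compound concentrations. Viable cells were counted by MTT. ED50 is the dose giving 50% inhibition of virus-induced cytopathogenicity, given as the mean of two separate experiments.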

In assay [14] the test system is MT4. The assay is described as follows: Compound was evaluated for inhibitory effect against MT-4 cells of HIV-2 at a concentration of 20(84) ug/mL (uM). It is filed as functional, Homo sapiens. In a few lines:
as §1

Assay [15] relates to MT4. The assay is described as follows: Compound was evaluated for inhibitory effect against MT-4 cells of HIV-1 at a concentration of 100(420) ug/mL (uM). The class given is functional, Homo sapiens. A digest of the protocol: (§3)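 HIV-1 (HTLV-III_B) infected MT-4 cells at multiplicity of infection 0.02, incubated with a range of compound concentrations for 4 days. Viable cells counted by MTT method. Per-concentration inhibition of virus-induced cytopathogenicity; values are means of two separate experiments.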

Assay [16] relates to MT4. The experiment in a line: Cell viability at a concentration of 100(420) ug/mL (uM). The class given is functional, Homo sapiens.
For assay [17], the system named is MT4. The assay is described as follows: Compound was evaluated for inhibitory effect against MT-4 cells of HIV-1 at a concentration of 20(84) ug/mL (uM). It is filed as functional, Homo sapiens. In a few lines:
as §3

For assay [18], the system named is MT4. The experiment in a line: Compound was evaluated for inhibitory effect against MT-4 cells of HIV-1 at a concentration of 0.8(3.4) ug/mL (uM). The class given is functional, Homo sapiens. A digest of the protocol:
as §3

Assay [19] has as its system MT4. The assay is described as follows: Compound tested for its ability to reduce viability of mock-infected MT-4 cells. As to conditions: Homo sapiens, read-out: CD50 (the source's name). The class given is functional. A digest of the protocol: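 Mock-infected MT-4 cells were incubated 4 days with a range of compound concentrations, and viability was read by MTT. CD50 is the 50% cytotoxic dose from reduced viability, given as the mean of two separate experiments.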

In assay [20] the target is Human immunodeficiency virus type 1 reverse transcriptase (Human immunodeficiency virus 1) (UniProt Q72547). The experiment in a line: Compound tested for % inhibition of cell-free HIV-1 Reverse Transcriptase at a concentration of 16.8 uM. In a few lines:
as §2

The test system of assay [21] is Human immunodeficiency virus 1. The assay is described as follows: Compound tested for % inhibition of giant cell formation at a concentration of 420 uM.
The target of assay [22] is Human immunodeficiency virus type 1 reverse transcriptase (Human immunodeficiency virus 1) (UniProt Q72547). The experiment in a line: Inhibitory dose at a concentration of 2100 uM cell-free HIV-1 Reverse Transcriptase. In a few lines: as §2

In turn, `Cc1ccc(C(=O)Nc2ccc(S(=O)(=O)O)c3cc(S(=O)(=O)O)cc(S(=O)(=O)O)c23)cc1NC(=O)c1cccc(NC(=O)Nc2cccc(C(=O)Nc3cc(C(=O)Nc4ccc(S(=O)(=O)O)c5cc(S(=O)(=O)O)cc(S(=O)(=O)O)c45)ccc3C)c2)c1` came in with an ID50 in assay [1] of 42 µg/mL (≈ 32.4 µM). Besides, the figures for the inhibition in assay [2], in [3] and in [4] were 22%, 92% and 18%, respectively.

On to `Nc1cc(S(=O)(=O)O)c2ccccc2c1N`, for which the EC50 in the assay with MT4 [5] and with MT4 [13] was over 45 µg/mL each time. The Inhibition (as a rule, the percentage by which the read-out fell short of the control) in the assay on MT4 [6] is given as 0%; in the assay with MT4 [7] it was 1%; in the assay with MT4 [12] it was 3%; with MT4 [14] it was 0%; in the assay on MT4 [15], 0%; in the assay with MT4 [17], 0%. The compound also came in with an Inhibition in the assay with MT4 [18] of 0%. Moreover, the results for the inhibition in assay [8], in assay [20] and in [21] were 1%, 2% and 0%, respectively. Also, the Cell viability in the assay on MT4 [9] amounted to 1; in the assay with MT4 [10] it was 0; in the assay with MT4 [11], 13; with MT4 [16], 97. Moreover, the CC50 in the assay on MT4 [19] turned out to be 45 µg/mL (≈ 189 µM). In addition, the ID50 in assay [22] was over 500 µg/mL.
